According to ChEMBL document CHEMBL5674890, “Selective inhibition of CBP/p300 HAT by A-485 results in suppression of lipogenesis and hepatic gluconeogenesis” (Cell Death Dis, 2020):
Active and inactive are the calls of the source. No cut-off for these calls is given here.

Assays:
Mus musculus [1] = assay: Anti-obesity activity in C57BL/6 mouse supplemented with normal chow diet assessed as decrease in total fat mass at 20 mg/kg/day, ip administered for 1 week measured by EchoMRI live analysis; format: functional; parameters: scale not given: the % may be the effect or the level left; details: time 1 weeks
Summary of the method: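 Normal-chow male C57BL/6 mice, 8 weeks old, ip 20 mg·kg−1·day−1 daily for 7 days. Total lean and fat mass measured in live animals by EchoMRI. Mean ± SEM, n = 5–9.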

Mus musculus [2] = assay: Anti-obesity activity in C57BL/6 mouse supplemented with normal chow diet assessed as effect on random blood glucose at 20 mg/kg/day, ip administered for 1 week; format: functional, organism-based; details: time 1.0 weeks
Summary of the method: (§1)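 8-week-old male C57BL/6 mice on normal chow, ip 20 mg·kg−1·day−1 for 7 days. Blood glucose measured randomly fed or after 6 h or 16 h fasting, as the line states. Mean ± SEM, n = 5–9.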

Mus musculus [3] = assay: Anti-obesity activity in 6 hrs fasted C57BL/6 mouse supplemented with normal chow diet assessed as effect on fasting blood glucose at 20 mg/kg/day, ip administered for 1 week; format: functional, organism-based; details: time 1.0 weeks; summary of the method: as §1
Mus musculus [4] = assay: Anti-obesity activity in 16 hrs fasted C57BL/6 mouse supplemented with normal chow diet assessed as decrease in blood glucose level at 20 mg/kg/day, ip administered for 1 week measured after 15 mins by intraperitoneal glucose tolerance test; format: functional, organism-based; details: time 1.0 weeks
Summary of the method: (§2)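 Male C57BL/6 mice on normal chow, 8 weeks old, given 20 mg·kg−1·day−1 ip daily for 7 days. After 16 h fasting, glucose 2 g/kg body weight ip; blood glucose read during the test. Mean ± SEM, n = 5–9; t test or ANOVA, P < 0.05.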

Mus musculus [5] = assay: Anti-obesity activity in 16 hrs fasted C57BL/6 mouse supplemented with normal chow diet assessed as decrease in blood glucose level at 20 mg/kg/day, ip administered for 1 week measured after 30 mins by intraperitoneal glucose tolerance test; format: functional, organism-based; details: time 1.0 weeks; summary of the method: as §2
Mus musculus [6] = assay: Anti-obesity activity in C57BL/6 mouse supplemented with high fat diet assessed as effect on total lean mass at 20 mg/kg/day, ip administered for 1 week; format: functional, organism-based; details: time 1.0 weeks
Summary of the method: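 Male C57BL/6 mice fed high-fat diet for 14 weeks from 5 weeks of age, then ip 20 mg·kg−1·day−1 for 7 days. Body weight, EchoMRI lean/fat mass, and random or 16 h-fasted blood glucose recorded, as the line states.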

Mus musculus [7] = assay: Anti-obesity activity in C57BL/6 mouse supplemented with high fat diet assessed as decrease in blood glucose level at 20 mg/kg/day, ip administered for 1 week measured by pyruvate tolerance test; format: functional, organism-based; details: time 1.0 weeks
Summary of the method: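 High-fat diet male C57BL/6 mice (14 weeks on HFD from 5 weeks of age) dosed ip at 20 mg·kg−1·day−1 for 7 days. 16 h fast, then pyruvate 2 g/kg body weight ip; blood glucose tracked.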

Mus musculus [8] = assay: Inhibition of lipogenesis in C57BL/6 mouse supplemented with high-fat diet assessed as decrease in weight of epididymal white adipose tissue (eWAT) at 20 mg/kg/day, ip administered for 1 week; format: functional, organism-based; details: time 1.0 weeks
Summary of the method: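 Male C57BL/6 mice were fed high-fat diet for 14 weeks from 5 weeks of age, then injected ip with 20 mg·kg−1·day−1 for 7 days or given vehicle. Epididymal and inguinal WAT were weighed, examined by H&E, and analysed. Transcripts were measured by Trizol/SYBR Green RT-qPCR; proteins by western blot. n = 5–9; mean ± SEM.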

Adipocyte [9] = assay: Inhibition of lipogenesis in mouse adipocytes isolated stromal vascular cells assessed as decrease in FASN mRNA expression measured after 24 hrs by RT-qPCR assay; format: functional, cell-based
Summary of the method: (§3)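 Stromal vascular cells from inguinal WAT of C57BL/6 mice, grown in DMEM/F12 + 10% FBS at 37 °C, 10% CO2. At confluence, induced 48 h with 5 μg/ml insulin, 1 μM dexamethasone, 0.5 mM isobutylmethylxanthine, then 6 days in 5 μg/ml insulin; fully differentiated day 8. Mature adipocytes exposed to inhibitor 24 h. Total RNA by Trizol, SYBR Green RT-qPCR; protein by western blot.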

Adipocyte [10] = assay: Inhibition of lipogenesis in mouse adipocytes isolated stromal vascular cells assessed as decrease in SCD1 mRNA expression measured after 24 hrs by RT-qPCR assay; format: functional, cell-based; summary of the method: as §3
Adipocyte [11] = assay: Inhibition of lipogenesis in mouse adipocytes isolated stromal vascular cells assessed as decrease in FABP4 mRNA expression measured after 24 hrs by RT-qPCR assay; format: functional, cell-based; summary of the method: as §3
Mus musculus [12] = assay: Inhibition of hepatic lipogenesis in C57BL/6 mouse supplemented with normal chow diet assessed as decrease in triglyceride level at 20 mg/kg/day, ip administered for 1 week measured by Oil red O staining method; format: functional, organism-based; details: time 1.0 weeks
Mus musculus [13] = assay: Inhibition of hepatic lipogenesis in C57BL/6 mouse supplemented with normal chow diet assessed as effect on MCAD mRNA expression at 20 mg/kg/day, ip administered for 1 week measured by RT-qPCR assay; format: functional, organism-based; details: time 1.0 weeks
Summary of the method: (§4)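 Normal-chow male C57BL/6 mice, 8 weeks old, were injected ip at 20 mg·kg−1·day−1 daily for 7 days or given vehicle. Liver RNA was extracted with Trizol, and fatty-acid-oxidation gene transcripts were quantified by SYBR Green RT-qPCR. n = 5–9; mean ± SEM.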

Mus musculus [14] = assay: Inhibition of hepatic lipogenesis in C57BL/6 mouse supplemented with normal chow diet assessed as effect on ACO mRNA expression at 20 mg/kg/day, ip administered for 1 week measured by RT-qPCR assay; format: functional, organism-based; details: time 1.0 weeks; summary of the method: as §4
Mus musculus [15] = assay: Inhibition of hepatic lipogenesis in C57BL/6 mouse supplemented with normal chow diet assessed as effect on ACADVL mRNA expression at 20 mg/kg/day, ip administered for 1 week measured by RT-qPCR assay; format: functional, organism-based; details: time 1.0 weeks; summary of the method: as §4
Hepatocyte [16] = assay: Inhibition of lipogenesis in mouse primary hepatocytes assessed as decrease in ChREBP protein expression at 3 uM in presence of 100 nM insulin and 5 to 25 mM glucose measured after 18 hrs by western blot analysis; format: functional, cell-based
Hepatocyte [17] = assay: Inhibition of glucogenesis in mouse primary hepatocytes stimulated with 100 uM 8-Br-cAMP assessed as effect on pCREB protein expression at 3 uM measured after 1 hr by western blot analysis; format: functional, cell-based
Summary of the method: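 Primary hepatocytes from C57BL/6 mice, isolated by two-step perfusion, were co-treated with 3 μM A-485 and 100 μM 8-Br-cAMP for 1 h. Phospho-CREB, phospho-AMPK and phospho-TORC2 were detected by western blot of cell lysates. Three independent experiments; mean ± SEM.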

[18] = molecular target: T1, CREB-binding protein/Histone acetyltransferase p300 (Homo sapiens) (UniProt Q09472+Q92793); assay: Inhibition of CBP/p300 in human HepG2 cells stimulated with 100 uM 8-Br-cAMP assessed as induction of FOXO1 deacetylation at 3 uM measured after 6 hrs; format: cell-based
T1 sequence (Q09472 whole entry, looked up): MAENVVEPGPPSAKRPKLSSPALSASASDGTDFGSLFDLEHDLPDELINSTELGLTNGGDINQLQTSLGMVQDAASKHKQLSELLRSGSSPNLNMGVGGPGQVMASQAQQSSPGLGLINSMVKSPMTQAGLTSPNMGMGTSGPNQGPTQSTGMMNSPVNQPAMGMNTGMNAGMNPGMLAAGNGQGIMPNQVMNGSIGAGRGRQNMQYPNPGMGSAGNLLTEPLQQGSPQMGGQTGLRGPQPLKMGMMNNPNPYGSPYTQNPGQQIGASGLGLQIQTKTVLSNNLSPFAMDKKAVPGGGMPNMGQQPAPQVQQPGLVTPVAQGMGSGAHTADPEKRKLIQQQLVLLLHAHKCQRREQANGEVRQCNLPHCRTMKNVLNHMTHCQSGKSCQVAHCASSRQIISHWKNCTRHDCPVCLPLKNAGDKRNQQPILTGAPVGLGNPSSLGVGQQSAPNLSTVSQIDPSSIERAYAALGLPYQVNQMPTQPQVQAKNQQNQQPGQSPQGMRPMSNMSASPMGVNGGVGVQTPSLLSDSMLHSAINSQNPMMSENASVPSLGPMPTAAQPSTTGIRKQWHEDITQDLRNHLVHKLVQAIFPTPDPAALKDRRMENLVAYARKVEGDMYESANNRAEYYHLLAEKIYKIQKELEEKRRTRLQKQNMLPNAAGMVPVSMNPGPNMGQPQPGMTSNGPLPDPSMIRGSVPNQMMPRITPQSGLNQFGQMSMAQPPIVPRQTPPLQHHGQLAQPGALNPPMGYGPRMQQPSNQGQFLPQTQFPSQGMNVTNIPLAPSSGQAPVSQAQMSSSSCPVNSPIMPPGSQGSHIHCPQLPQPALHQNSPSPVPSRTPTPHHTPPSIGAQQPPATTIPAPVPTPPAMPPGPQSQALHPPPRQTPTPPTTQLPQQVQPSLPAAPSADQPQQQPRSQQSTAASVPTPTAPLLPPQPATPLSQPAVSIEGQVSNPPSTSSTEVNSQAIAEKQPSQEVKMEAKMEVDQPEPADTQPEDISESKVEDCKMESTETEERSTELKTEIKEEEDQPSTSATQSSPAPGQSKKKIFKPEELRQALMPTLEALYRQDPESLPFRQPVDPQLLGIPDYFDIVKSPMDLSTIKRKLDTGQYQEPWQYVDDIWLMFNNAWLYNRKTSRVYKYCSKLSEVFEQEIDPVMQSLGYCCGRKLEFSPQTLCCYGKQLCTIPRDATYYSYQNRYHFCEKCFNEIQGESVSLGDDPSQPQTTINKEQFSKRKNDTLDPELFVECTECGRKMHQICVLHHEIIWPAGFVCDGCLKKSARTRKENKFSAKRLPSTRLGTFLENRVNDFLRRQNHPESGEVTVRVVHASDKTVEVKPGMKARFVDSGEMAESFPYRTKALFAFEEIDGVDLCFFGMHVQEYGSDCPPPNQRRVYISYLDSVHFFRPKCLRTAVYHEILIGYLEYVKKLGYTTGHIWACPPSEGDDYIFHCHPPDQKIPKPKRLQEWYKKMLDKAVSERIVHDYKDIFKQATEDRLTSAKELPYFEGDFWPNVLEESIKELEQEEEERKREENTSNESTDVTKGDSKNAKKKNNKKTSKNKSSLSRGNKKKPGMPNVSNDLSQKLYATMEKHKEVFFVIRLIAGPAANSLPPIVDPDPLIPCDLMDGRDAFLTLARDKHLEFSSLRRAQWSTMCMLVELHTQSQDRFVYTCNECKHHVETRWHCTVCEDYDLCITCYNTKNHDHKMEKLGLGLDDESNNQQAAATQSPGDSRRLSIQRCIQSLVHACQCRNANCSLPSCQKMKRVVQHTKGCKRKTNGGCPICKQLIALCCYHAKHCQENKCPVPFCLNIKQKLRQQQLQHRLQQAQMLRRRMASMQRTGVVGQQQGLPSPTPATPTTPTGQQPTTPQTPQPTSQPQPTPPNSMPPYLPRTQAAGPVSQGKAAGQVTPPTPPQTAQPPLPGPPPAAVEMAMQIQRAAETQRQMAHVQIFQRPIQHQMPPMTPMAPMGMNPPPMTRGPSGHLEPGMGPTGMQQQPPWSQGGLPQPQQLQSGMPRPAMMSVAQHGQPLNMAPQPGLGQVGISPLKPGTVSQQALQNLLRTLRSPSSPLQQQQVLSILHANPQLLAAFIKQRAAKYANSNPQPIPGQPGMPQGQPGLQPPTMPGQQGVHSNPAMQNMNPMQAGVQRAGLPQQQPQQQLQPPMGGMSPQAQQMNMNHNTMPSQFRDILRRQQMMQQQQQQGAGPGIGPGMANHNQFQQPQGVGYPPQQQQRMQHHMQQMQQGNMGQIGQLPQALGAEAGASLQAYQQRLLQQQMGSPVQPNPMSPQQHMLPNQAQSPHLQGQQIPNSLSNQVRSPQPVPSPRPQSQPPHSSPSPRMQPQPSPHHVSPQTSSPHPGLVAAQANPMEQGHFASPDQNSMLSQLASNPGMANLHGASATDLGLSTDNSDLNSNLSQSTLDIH
T1 sequence (Q92793 whole entry, looked up): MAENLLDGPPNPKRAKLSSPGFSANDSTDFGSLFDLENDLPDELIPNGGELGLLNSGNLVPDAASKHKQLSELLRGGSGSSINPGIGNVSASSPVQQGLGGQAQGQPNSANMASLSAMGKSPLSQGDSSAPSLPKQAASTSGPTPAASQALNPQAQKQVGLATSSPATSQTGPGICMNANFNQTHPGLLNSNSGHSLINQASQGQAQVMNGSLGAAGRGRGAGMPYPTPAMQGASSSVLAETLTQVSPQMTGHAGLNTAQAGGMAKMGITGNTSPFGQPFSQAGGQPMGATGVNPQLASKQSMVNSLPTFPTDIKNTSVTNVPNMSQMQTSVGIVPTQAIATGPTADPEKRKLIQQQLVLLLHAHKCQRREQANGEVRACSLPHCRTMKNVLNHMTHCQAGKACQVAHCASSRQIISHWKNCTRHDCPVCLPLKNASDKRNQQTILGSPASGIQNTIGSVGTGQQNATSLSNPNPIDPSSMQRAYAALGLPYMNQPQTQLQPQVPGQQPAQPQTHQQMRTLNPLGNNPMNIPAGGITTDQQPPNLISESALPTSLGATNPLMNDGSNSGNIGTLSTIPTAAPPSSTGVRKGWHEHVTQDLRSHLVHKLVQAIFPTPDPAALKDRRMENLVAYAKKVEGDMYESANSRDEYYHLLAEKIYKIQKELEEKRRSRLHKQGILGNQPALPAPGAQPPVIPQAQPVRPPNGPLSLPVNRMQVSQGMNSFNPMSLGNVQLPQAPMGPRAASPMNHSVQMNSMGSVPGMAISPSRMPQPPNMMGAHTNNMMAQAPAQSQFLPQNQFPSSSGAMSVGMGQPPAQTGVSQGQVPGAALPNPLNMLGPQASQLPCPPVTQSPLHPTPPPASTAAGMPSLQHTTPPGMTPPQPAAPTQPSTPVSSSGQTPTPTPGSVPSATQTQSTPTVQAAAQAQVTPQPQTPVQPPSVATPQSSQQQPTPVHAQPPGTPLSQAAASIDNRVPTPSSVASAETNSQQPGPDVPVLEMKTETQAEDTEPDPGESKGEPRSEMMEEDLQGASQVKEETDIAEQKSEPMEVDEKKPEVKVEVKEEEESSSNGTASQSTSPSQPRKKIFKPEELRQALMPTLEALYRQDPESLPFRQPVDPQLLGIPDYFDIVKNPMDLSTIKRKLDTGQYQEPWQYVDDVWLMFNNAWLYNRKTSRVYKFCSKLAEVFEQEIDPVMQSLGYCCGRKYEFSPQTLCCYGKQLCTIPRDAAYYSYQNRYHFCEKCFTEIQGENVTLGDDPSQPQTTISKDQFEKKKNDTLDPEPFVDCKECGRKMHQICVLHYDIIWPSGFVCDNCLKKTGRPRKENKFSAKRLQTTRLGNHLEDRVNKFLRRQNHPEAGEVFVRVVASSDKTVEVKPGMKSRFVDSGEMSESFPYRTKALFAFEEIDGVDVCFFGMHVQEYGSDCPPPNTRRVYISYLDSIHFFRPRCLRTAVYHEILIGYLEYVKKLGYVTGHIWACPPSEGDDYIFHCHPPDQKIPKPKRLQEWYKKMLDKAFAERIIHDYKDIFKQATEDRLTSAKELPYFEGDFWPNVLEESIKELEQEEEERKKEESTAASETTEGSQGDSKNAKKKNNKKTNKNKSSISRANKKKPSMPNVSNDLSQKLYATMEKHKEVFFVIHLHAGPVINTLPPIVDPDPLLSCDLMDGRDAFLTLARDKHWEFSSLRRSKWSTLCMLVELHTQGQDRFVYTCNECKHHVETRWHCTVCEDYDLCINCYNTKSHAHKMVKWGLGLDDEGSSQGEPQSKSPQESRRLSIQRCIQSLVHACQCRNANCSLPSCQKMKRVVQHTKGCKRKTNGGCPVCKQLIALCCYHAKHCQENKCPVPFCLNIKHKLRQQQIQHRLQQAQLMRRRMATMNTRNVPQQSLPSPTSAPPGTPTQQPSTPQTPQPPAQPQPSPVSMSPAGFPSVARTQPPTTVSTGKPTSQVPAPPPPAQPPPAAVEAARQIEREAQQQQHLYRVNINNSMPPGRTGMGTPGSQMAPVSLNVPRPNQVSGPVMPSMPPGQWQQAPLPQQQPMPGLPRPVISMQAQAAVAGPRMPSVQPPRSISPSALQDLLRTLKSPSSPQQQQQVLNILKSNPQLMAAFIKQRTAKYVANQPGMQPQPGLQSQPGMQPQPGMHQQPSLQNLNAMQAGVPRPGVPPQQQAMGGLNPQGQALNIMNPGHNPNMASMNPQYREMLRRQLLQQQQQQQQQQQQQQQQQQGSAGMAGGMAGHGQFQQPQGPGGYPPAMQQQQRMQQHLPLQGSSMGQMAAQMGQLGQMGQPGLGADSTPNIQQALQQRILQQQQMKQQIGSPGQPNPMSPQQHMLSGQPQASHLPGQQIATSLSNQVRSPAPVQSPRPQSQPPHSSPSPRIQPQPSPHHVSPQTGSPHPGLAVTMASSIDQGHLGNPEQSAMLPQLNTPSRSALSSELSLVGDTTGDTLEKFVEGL
Summary of the method: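 HepG2 cells given 3 μM compound and 100 μM 8-Br-cAMP for 6 h. Endogenous FOXO1 immunoprecipitated and its acetylation detected by immunoblot.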

[19] = molecular target: T1, CREB-binding protein/Histone acetyltransferase p300 (Homo sapiens); assay: Inhibition of CBP/p300 in mouse primary hepatocytes stimulated with 100 uM 8-Br-cAMP assessed as decrease in FOXO1 abundance in nucleus at 3 uM; format: cell-based; details: Primary hepatocyte
Summary of the method: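 Primary mouse hepatocytes treated with 3 μM compound and 100 μM 8-Br-cAMP. Nuclear and cytoplasmic fractions separated with a commercial kit; FOXO1 detected by western blot.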

Hepatocyte [20] = assay: Inhibition of glucogenesis in mouse primary hepatocytes stimulated with 100 uM 8-Br-cAMP assessed as decrease in G6Pc mRNA expression at 3 uM measured after 8 hrs by RT-qPCR assay

CNC(=O)Nc1ccc2c(c1)CCS21OC(=O)N(CC(=O)N(Cc2ccc(F)cc2)[C@@H](C)C(F)(F)F)C1=O (stereo not given in full)
Activity (Mus musculus [1]): ~14%
Activity (Mus musculus [2]): inactive
Activity (Mus musculus [3]): inactive
Activity (Mus musculus [4]): Active
Activity (Mus musculus [5]): Active
Activity (Mus musculus [6]): inactive
Activity (Mus musculus [7]): Active
inhibition (Mus musculus [8]): Active
inhibition (Adipocyte [9]): Active
inhibition (Adipocyte [10]): Active
inhibition (Adipocyte [11]): Active
inhibition (Mus musculus [12]): Active
inhibition (Mus musculus [13]): inactive
inhibition (Mus musculus [14]): inactive
inhibition (Mus musculus [15]): inactive
inhibition (Hepatocyte [16]): Active
inhibition (Hepatocyte [17]): inactive
inhibition [18]: Active
inhibition [19]: Active
inhibition (Hepatocyte [20]): Active
